For orientation: pKi means −log10 of the Ki, conventionally taken in molar units. What is called Ki is the dissociation constant of the complex between target and ligand, obtained from inhibition or displacement.

pKi: −log10 of the molar value.

The target of one experiment is Prothrombin (Homo sapiens, UniProt P00734). Nature of the experiment: Inhibition of purified human thrombin after 30 to 60 mins. In outline: (§1)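 Purified human enzyme, run at 25 °C. The reported Ki is the average of two experiments. The full protocol follows a previously published method.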
For the next experiment, the target named is Trypsin (Homo sapiens, UniProt P07477+P07478+P35030). Put plainly: Inhibition of purified human trypsin after 30 to 60 mins. The format is protein assay. The gist of the method:
as §1

In another experiment the target is Coagulation factor X (Homo sapiens, UniProt P00742). Nature of the experiment: Inhibition of purified human factor 10a using S2765 as substrate after 30 to 60 mins. In outline: as §1
Chain of Coagulation factor X (P00742 41-179 limits assumed): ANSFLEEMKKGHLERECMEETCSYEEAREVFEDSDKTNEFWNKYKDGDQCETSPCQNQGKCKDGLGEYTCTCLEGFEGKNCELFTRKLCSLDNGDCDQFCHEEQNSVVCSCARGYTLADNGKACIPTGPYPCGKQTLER
Chain of Coagulation factor X (P00742 235-488 limits assumed): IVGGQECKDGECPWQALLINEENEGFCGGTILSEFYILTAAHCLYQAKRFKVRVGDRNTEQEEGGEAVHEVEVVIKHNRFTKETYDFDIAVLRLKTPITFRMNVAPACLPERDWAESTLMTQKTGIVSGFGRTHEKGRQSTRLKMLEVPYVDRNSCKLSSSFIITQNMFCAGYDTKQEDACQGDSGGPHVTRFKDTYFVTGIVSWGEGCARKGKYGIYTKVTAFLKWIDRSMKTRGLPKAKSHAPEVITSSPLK
The target in another experiment is Coagulation factor XI (Homo sapiens, UniProt P03951). Put plainly: Inhibition of purified human factor 11a after 30 to 60 mins. In outline: as §1
Chain of Coagulation factor XI (P03951 19-387 limits assumed): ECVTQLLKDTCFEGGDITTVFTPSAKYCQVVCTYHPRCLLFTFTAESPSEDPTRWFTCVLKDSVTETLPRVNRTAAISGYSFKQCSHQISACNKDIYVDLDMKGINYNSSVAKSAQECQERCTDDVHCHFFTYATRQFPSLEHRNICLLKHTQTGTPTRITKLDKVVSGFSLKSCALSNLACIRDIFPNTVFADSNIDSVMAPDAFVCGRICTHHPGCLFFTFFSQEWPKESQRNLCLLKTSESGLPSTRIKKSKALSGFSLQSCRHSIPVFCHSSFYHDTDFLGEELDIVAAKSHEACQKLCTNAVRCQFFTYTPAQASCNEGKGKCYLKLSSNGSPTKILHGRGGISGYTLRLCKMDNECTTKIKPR
Chain of Coagulation factor XI (P03951 388-625 limits assumed): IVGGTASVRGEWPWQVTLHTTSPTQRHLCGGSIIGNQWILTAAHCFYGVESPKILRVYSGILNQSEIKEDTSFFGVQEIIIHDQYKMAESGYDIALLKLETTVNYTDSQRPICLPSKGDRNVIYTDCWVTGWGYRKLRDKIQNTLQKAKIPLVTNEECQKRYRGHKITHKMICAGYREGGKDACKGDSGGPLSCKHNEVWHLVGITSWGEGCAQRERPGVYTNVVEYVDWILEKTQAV
The target in experiment [1] is Coagulation factor VII/tissue factor (Homo sapiens, UniProt P08709). Nature of the experiment: Inhibition of recombinant human Tissue factor/factor 7a using S2288 as substrate after 30 to 60 mins. The class given is protein-complex assay. In outline: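 Enzyme is recombinant human TF/FVIIa complex, assayed at 25 °C. Ki is the mean of two experiments, and the method is the published protocol.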
Chain of Coagulation factor VII/tissue factor (P08709 61-212 limits assumed): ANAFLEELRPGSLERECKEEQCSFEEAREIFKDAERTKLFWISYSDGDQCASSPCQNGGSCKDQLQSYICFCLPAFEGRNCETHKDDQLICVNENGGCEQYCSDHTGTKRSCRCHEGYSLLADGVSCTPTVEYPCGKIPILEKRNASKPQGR
Chain of Coagulation factor VII/tissue factor (P08709 213-466 limits assumed): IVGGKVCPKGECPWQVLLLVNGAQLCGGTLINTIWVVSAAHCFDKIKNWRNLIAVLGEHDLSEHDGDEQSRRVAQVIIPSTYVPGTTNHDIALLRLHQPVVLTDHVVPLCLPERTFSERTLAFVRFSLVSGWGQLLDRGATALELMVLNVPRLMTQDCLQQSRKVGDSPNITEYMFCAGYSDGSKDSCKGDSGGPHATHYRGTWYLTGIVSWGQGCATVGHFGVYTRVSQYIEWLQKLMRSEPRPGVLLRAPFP
Chain of Coagulation factor VII/tissue factor (P13726 33-295 partner limits assumed): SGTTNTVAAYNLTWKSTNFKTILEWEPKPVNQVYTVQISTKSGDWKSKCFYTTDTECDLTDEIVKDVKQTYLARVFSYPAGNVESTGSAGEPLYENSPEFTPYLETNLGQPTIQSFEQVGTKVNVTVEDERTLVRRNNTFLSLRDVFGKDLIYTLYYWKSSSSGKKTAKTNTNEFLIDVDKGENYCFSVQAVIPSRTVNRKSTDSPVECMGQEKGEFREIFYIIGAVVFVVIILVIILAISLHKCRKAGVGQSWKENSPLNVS

The next experiment addresses Kallikrein-1 (Homo sapiens, UniProt P06870). Put plainly: Inhibition of purified human tissue kallikrein 1 using H-D-Val-Leu-Arg-AFC as substrate. The gist of the method:
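Uses purified human tissue kallikrein 1 at 37 °C. Ki is averaged from two independent experiments. The procedure follows an earlier published protocol.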

Chain of Kallikrein-1 (P06870 whole entry): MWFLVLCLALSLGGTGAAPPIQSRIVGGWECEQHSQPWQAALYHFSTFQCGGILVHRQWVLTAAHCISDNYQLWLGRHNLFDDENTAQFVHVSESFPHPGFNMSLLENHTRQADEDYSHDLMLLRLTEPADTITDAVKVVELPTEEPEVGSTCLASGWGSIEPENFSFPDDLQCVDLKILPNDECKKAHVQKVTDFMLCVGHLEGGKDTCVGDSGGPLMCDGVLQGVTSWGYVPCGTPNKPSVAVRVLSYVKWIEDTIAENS

With `C[C@H]1COC(=O)Nc2cccc(c2)CNC(=O)C(Nc2ccc3c(N)nccc3c2)c2ccc1cc2` (stereo partly drawn), the pKi on Prothrombin was 5.33; at Coagulation factor X, 5.35; on Coagulation factor XI, 5.04; in experiment [1], 6.85; on Kallikrein-1, 7.60. Moreover, the Ki at Trypsin is over 6.2 µM.
Consider `CC1COC(=O)Nc2cccc(c2)CNC(=O)C(Nc2ccc3c(N)nccc3c2)c2ccc1cc2` (stereo not drawn), for which the pKi on Prothrombin is under 4.89; at Coagulation factor X it was 5.59; at Coagulation factor XI, 4.97.
As for `Cc1cc2ccc1[C@@H](C)COC(=O)Nc1cccc(c1)CNC(=O)[C@H]2Nc1ccc2c(N)nccc2c1`, the pKi was under 4.94 on Prothrombin; under 4.88 at Coagulation factor X; under 4.85 at Coagulation factor XI; 5.35 in experiment [1]; 7.51 on Kallikrein-1. Moreover, at Trypsin, the inhibition constant (Ki) is over 10 µM.
In the case of `C[C@@H]1COC(=O)Nc2cccc(c2)CNC(=O)C(Nc2ccc3c(N)nccc3c2)c2ccc1cc2` (stereo partly drawn), the pKi is 5.13 at Prothrombin; 5.17 at Coagulation factor X; under 4.96 on Coagulation factor XI; 5.84 in experiment [1]; 8.40 at Kallikrein-1. Further, on Trypsin, the Ki is over 6.2 µM.
Consider `Nc1nccc2cc(NC3C(=O)NCc4cccc(c4)NC(=O)OCCc4ccc3cc4)ccc12` (stereo not drawn), for which the pKi at Prothrombin is under 4.89; at Coagulation factor X, 6.21; at Coagulation factor XI, 5.24; in experiment [1] it was 6.29; on Kallikrein-1, 7.46. The same compound yielded a Ki at Trypsin of 3.5 µM.
With `Cc1cc2ccc1[C@@H](C)COC(=O)Nc1cccc(c1)CNC(=O)[C@@H]2Nc1ccc2c(N)nccc2c1`, the pKi was under 4.94 at Prothrombin; under 4.88 at Coagulation factor X; under 4.85 on Coagulation factor XI; 8.85 in experiment [1]; 7.60 at Kallikrein-1. On Trypsin, this compound displayed a Ki of over 10 µM.

(Values after ChEMBL document CHEMBL3808300, “Atropisomer Control in Macrocyclic Factor VIIa Inhibitors” (J Med Chem, 2016).)
